The subject of data set [1] is Giardia intestinalis. Briefly: Antiprotozoal activity against Giardia lamblia WB6 trophozoites after 48 hrs. The format is functional. The note with it: Giardia duodenalis, WB6, 48 h. Summed up: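 Trophozoites of strain WB-6 cultured anaerobically 48 h with 2-fold serial drug dilutions, triplicate wells; viability read by XTT reagent.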
Data set [2] in a line: Toxicity in MDBK cells. The format is cell-based. The note with it: Bos taurus.
For data set [3], the system named is Giardia intestinalis. Briefly: Cyst formation in Giardia lamblia WB6 at 10 uM relative to control. The settings on record: Giardia duodenalis.

Values after ≈ are worked out from the molar mass of the structure shown.

A word on the MIC: it is the smallest concentration in the dilution series that meets the test's criterion for growth inhibition. High values mean a need for much substance, low ones inhibition by little substance. Usually EC50 stands for the midpoint of the concentration-response curve. Read a high EC50 as a need for much substance.

`CCOP(=O)(CCNCCOC(C)=O)OCC`: the MIC against Giardia intestinalis [1] is greater than 20 µM. In data set [2], this compound yielded an EC50 greater than 250 µM.

The compound `O=c1ccn(C[C@@H]2O[C@H](COP(=O)(O)COCCN3C[C@@H](O)[C@H](O)C3)[C@@H](O)[C@H]2O)c(=O)[nH]1` yielded an MIC in the data set on Giardia intestinalis [1] of 20 µM (≈ 9.63 µg/mL). Also, in data set [2], the EC50 was greater than 250 µM. Also, the level, % of control at 10 µM in the data set with Giardia intestinalis [3] came out at 17.2%.

In turn, `CC(=O)OCCN(CCO)CCP(=O)(O)OC[C@H]1O[C@@H](Cn2ccc(=O)[nH]c2=O)[C@H](O)[C@@H]1O` returned a minimal inhibitory concentration (MIC) in the data set with Giardia intestinalis [1] greater than 10 µM. For the same compound, the EC50 in data set [2] was greater than 250 µM. In the data set on Giardia intestinalis [3], this compound returned a level, % of control at 10 µM of 35.6%.

In the data set on Giardia intestinalis [1], `O=c1ccn(C[C@@H]2O[C@H](COP(=O)(O)CCN3CCCC3)[C@@H](O)[C@H]2O)c(=O)[nH]1` gave an MIC greater than 20 µM. For the same compound, in data set [2], the EC50 was greater than 250 µM.

With `O=C1[C@@H](O)[C@H](O)C(=O)N1CCP(=O)(O)OC[C@H]1O[C@@H](Cn2ccc(=O)[nH]c2=O)[C@H](O)[C@@H]1O`, in the data set on Giardia intestinalis [1], the MIC was greater than 20 µM. The compound also had an EC50 in data set [2] greater than 250 µM. The same compound had a level, % of control at 10 µM in the data set on Giardia intestinalis [3] of 28.7%.

With `O=c1ccn(C[C@@H]2O[C@H](COP(=O)(O)CCN(CCO)CCO)[C@@H](O)[C@H]2O)c(=O)[nH]1`, the MIC against Giardia intestinalis [1] is greater than 10 µM. This compound also registered an EC50 in data set [2] greater than 250 µM. Moreover, the level, % of control at 10 µM with Giardia intestinalis [3] stood at 72.2%.

Turning to `CC(=O)OCCN(CCOC(C)=O)CCP(=O)(O)OC[C@H]1O[C@@H](Cn2ccc(=O)[nH]c2=O)[C@H](O)[C@@H]1O`, the MIC in the data set with Giardia intestinalis [1] is greater than 10 µM. Besides, the EC50 in data set [2] was greater than 250 µM. Besides, in the data set on Giardia intestinalis [3], the level, % of control at 10 µM was 27.4%.

In the data set on Giardia intestinalis [1], `O=c1ccn(C[C@@H]2O[C@H](COP(=O)(O)CCNCCO)[C@@H](O)[C@H]2O)c(=O)[nH]1` returned an MIC greater than 20 µM. This compound also gave an EC50 in data set [2] greater than 250 µM.

In turn, `O=c1ccn(C[C@@H]2O[C@H](COP(=O)(O)CN3C[C@@H](O)[C@H](O)C3)[C@@H](O)[C@H]2O)c(=O)[nH]1` showed an MIC in the data set on Giardia intestinalis [1] greater than 20 µM. The compound also registered an EC50 in data set [2] greater than 250 µM.

In the data set with Giardia intestinalis [1], `NCP(=O)(O)OC[C@H]1O[C@@H](n2ccc(=O)[nH]c2=O)[C@H](O)[C@@H]1O` displayed an MIC greater than 20 µM. The compound also gave an EC50 in data set [2] greater than 250 µM. Also, the level, % of control at 10 µM in the data set on Giardia intestinalis [3] amounted to 34.4%.

Regarding `NCCP(=O)(O)OC[C@H]1O[C@@H](n2ccc(=O)[nH]c2=O)[C@H](O)[C@@H]1O`, the MIC against Giardia intestinalis [1] was greater than 10 µM. The compound also had an EC50 in data set [2] greater than 250 µM. The same compound showed a level, % of control at 10 µM in the data set on Giardia intestinalis [3] of 14.9%.

In the data set with Giardia intestinalis [1], `O=c1ccn(C[C@@H]2O[C@H](COP(=O)(O)CCN3C[C@H](O)[C@@H](O)C3)[C@@H](O)[C@H]2O)c(=O)[nH]1` displayed an MIC of 0.48 µM (≈ 0.217 µg/mL). In data set [2], this compound showed an EC50 greater than 250 µM. In addition, the level, % of control at 10 µM with Giardia intestinalis [3] came out at 5.73%.

Take `CCOP(=O)(CCN(CCOC(C)=O)CCOC(C)=O)OCC`: the MIC against Giardia intestinalis [1] is greater than 20 µM. In data set [2], this compound registered an EC50 greater than 250 µM.

With `O=c1ccn(C[C@@H]2O[C@H](COP(=O)(O)CCCN3C[C@H](O)[C@@H](O)C3)[C@@H](O)[C@H]2O)c(=O)[nH]1`, the MIC in the data set with Giardia intestinalis [1] amounted to 20 µM (≈ 9.31 µg/mL). The compound further displayed an EC50 in data set [2] greater than 250 µM. In the data set with Giardia intestinalis [3], this compound returned a level, % of control at 10 µM of 22.9%.

The record behind these values is ChEMBL document CHEMBL1147902, “Phosphonoxins: rational design and discovery of a potent nucleotide anti-Giardia agent” (Bioorg Med Chem Lett, 2007).
